Calb FLC: C. albicans growth modulation with fluconazole; C. albicans CaCi-2 (fluconazole-resistant clinical isolate) + fluconazole, Alamar Blue growth, 48 h; growth inhibition, % (no concentration beside the values); hit rate 0.57% among 300,000;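 active = growth inhibition above about 58% in most replicates, limit read from the data, passing the limit was not always enough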;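 also: all wells also contain fluconazole at 8 µg/ml as a sub-toxic cotreatment; 0% = median of DMSO wells and 100% = median of geldanamycin control wells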
Beta cell apopt: beta cell apoptosis inhibition; protection from apoptosis, % (no concentration beside the values); hit rate 0.8% among 300,000; INS-1E cytokine-induced death, ATP luminescence, 48 h; percent of positive-control rescue, neutral wells zero;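 active = Every replicate reaches about 75%, or at least half do and their mean reaches it too, limit read from the data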;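 also: 0% = cytokine-treated negative control wells and 100% = positive control rescue; higher means more ATP so stronger rescue from cytokine killing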
CSC inhib: blocks cancer stem cells; cancer stem cell-like cells viability, luminescence; inhibition, % at 7.5 µM; hit rate 1.1% among 300,000; in the data active = inhibition above about 75%; tested in HMLE shEcad cells
SKKanGAS inh: inhibitors of SKKanGAS S. pyogenes growth in kanamycin (SK-promoter or general growth effect). BacTiter-Glo, 6 h. inhibition, % at 7.5 µM. hit rate 1.3% among 300,000;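 active = mean replicate score, as percent of positive control median, at least 50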;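 also: strain carries kanamycin resistance gene driven by streptokinase promoter and grows in 40 µg/ml kanamycin; loss of luminescence reflects streptokinase promoter inhibition or plain growth inhibition; 0% = median of DMSO wells and 100% = positive control at its reference dose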
T cruzi repl: blocks replication of Trypanosoma cruzi; hit rate 1.4% among 300,000; inhibition, % (concentration not given with the values); T. cruzi beta-gal in NIH3T3, luminescence, 90 h;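 active = mean inhibition across valid replicates above about 55%, limit read from the data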;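 also: signal also drops with host cell toxicity which is not excluded here; 0% = plate median of DMSO wells and 100% = zero luminescence signal; higher percent means less beta-gal luminescence so fewer parasites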
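System: mouse NIH/3T3 fibroblasts infected with β-gal-expressing T. cruzi Tulahuen C4 / Input: NIH/3T3 cells, 5,000 per well / Buffer or medium: Low-serum DMEM with 2% FBS / Probe or stimulus: 5000 reporter trypomastigotes per well / Schedule: ≥90 h infection period, 3 h prior cell attachment / Measured by: GalScreen luminescence, 60 min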
Mdm2 MdmX PPI: disrupts the human Mdm2-MdmX interaction | O15151+Q00987 | SaOS-2 split-luciferase Mdm2/MdmX complementation, luminescence | inhibition, % at 8 µM | hit rate 3% among 330,000;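 active = inhibition of at least 50% at 8 µM in the primary screen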
Target sequence (O15151 whole entry, looked up): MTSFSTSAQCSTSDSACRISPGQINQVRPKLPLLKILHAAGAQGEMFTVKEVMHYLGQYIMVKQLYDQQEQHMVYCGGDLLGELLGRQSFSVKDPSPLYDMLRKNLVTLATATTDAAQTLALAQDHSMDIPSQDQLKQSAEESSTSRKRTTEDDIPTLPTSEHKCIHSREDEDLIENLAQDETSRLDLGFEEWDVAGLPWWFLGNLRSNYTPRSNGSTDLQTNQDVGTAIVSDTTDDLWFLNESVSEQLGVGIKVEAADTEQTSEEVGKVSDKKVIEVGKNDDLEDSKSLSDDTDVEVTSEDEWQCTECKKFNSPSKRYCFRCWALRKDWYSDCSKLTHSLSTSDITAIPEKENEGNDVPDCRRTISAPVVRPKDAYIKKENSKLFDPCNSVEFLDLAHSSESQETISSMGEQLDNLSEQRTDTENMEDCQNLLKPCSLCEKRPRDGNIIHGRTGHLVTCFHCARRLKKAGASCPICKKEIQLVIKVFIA
Target sequence (Q00987 whole entry, looked up): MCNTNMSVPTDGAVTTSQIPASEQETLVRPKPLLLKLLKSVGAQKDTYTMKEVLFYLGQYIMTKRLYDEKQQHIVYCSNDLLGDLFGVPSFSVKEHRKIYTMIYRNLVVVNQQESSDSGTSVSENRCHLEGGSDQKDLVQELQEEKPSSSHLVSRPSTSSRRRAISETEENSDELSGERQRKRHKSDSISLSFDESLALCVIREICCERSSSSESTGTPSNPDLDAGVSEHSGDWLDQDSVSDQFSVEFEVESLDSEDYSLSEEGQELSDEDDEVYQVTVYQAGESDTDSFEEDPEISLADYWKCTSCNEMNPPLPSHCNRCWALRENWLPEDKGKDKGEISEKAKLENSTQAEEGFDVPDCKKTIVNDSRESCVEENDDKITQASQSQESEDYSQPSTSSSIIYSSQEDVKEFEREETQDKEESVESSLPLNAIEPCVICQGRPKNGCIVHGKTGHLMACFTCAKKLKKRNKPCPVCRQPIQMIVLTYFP
The depositor's hits bear a star. An excerpt weighted towards active compounds, which were near 5.7% of everything screened.

O=C(CSc1nc2ccccc2c(=O)n1Cc1ccccc1)Nc1ccc(Br)cc1C(=O)O was read as Calb FLC 33, Beta cell apopt -9, CSC inhib 65, SKKanGAS inh 52*, T cruzi repl -11 and Mdm2 MdmX PPI 14.
CC(=O)c1ccc(N2CCC(c3cc(-c4ccc(Cl)cc4)n[nH]3)CC2)c([N+](=O)[O-])c1 was read as Calb FLC -6, Beta cell apopt 40, CSC inhib 101*, SKKanGAS inh 88*, T cruzi repl 74* and Mdm2 MdmX PPI 26.
Screening O=[N+]([O-])c1ccc(Nc2nc(NC3CCCCC3)nc(N3CCCC3)n2)cc1 returned Calb FLC 19, Beta cell apopt 50, SKKanGAS inh 83*, T cruzi repl 65* and Mdm2 MdmX PPI 34.
For CCOc1ccc(Nc2nc(N)c3ccccc3n2)cc1 the results were Calb FLC -3, SKKanGAS inh 60*, T cruzi repl 33 and Mdm2 MdmX PPI -5.
O=C(c1ccc([N+](=O)[O-])s1)N1CCN(c2ccccc2)CC1 was read as Calb FLC -9, Beta cell apopt 43, CSC inhib 4, SKKanGAS inh 4, T cruzi repl 69* and Mdm2 MdmX PPI 23.
O=C(Nc1nc(-c2cc(Cl)sc2Cl)cs1)c1cccs1 was read as Calb FLC 6, Beta cell apopt 15, CSC inhib 112*, SKKanGAS inh 61*, T cruzi repl 16 and Mdm2 MdmX PPI 23.
For COCCn1cnnc1SCC(=O)Nc1cc(OC)c([N+](=O)[O-])cc1C the results were Calb FLC 114*, Beta cell apopt 2, SKKanGAS inh 5, T cruzi repl 18 and Mdm2 MdmX PPI -18.
Screening O=C(CSc1nnc(Cc2ccccc2)o1)N1CCCc2ccccc21 returned Calb FLC -6, Beta cell apopt 2, CSC inhib -13, SKKanGAS inh 0, T cruzi repl 2 and Mdm2 MdmX PPI -15.
For Cc1cc(CNC(=O)c2ccc3c(c2)OCO3)c2ccccc2n1 the results were Calb FLC -10, Beta cell apopt 3, CSC inhib 46, SKKanGAS inh 0, T cruzi repl -24 and Mdm2 MdmX PPI 19.
`Cc1cccc(NC2=C(NC(=O)c3ccccc3)C(=O)c3ccccc3C2=O)c1` gave Calb FLC -20, Beta cell apopt 78*, CSC inhib 16, SKKanGAS inh 26, T cruzi repl -4 and Mdm2 MdmX PPI 9.
Screening COc1ccc(O)c(/C=C2/SC(=S)N(Cc3ccccc3)C2=O)c1 returned Calb FLC -3, Beta cell apopt -13, CSC inhib 43, SKKanGAS inh 13, T cruzi repl -6 and Mdm2 MdmX PPI 31.
Screening CCCn1nc(C(=O)NNC(=O)Cc2ccc(S(=O)(=O)N3CCOCC3)s2)c2ccccc2c1=O returned Calb FLC -3, Beta cell apopt -6, CSC inhib -2, SKKanGAS inh -6, T cruzi repl -15 and Mdm2 MdmX PPI 12.
Screening CN(/N=C/c1ccc(Cl)cc1)c1ncc(Cl)cc1C(F)(F)F returned Calb FLC -5, Beta cell apopt 6, CSC inhib 51, SKKanGAS inh 73*, T cruzi repl 9 and Mdm2 MdmX PPI -22.
Screening COc1ccc(NS(=O)(=O)c2ccc(NC(=O)C(CCSC)NC(N)=O)cc2)cc1 (configuration not stated) returned Calb FLC -2, Beta cell apopt 3, CSC inhib -29, SKKanGAS inh 5, T cruzi repl -1 and Mdm2 MdmX PPI -1.
For COc1ccc(O)c(-c2cc(-c3ccccc3Cl)[nH]n2)c1 the results were Calb FLC -3, SKKanGAS inh 59*, T cruzi repl -8 and Mdm2 MdmX PPI -4.
`Cc1cccc2sc(N(CCN(C)C)C(=O)C3CCN(S(=O)(=O)c4cccs4)CC3)nc12` gave Calb FLC -1, Beta cell apopt -9, SKKanGAS inh 41, T cruzi repl 57* and Mdm2 MdmX PPI 21.
Screening Nc1ccccc1Nc1cc(-c2ccccc2)nn1-c1cccc(Cl)c1 returned Calb FLC -14, Beta cell apopt 12, CSC inhib 40, SKKanGAS inh 46, T cruzi repl 58* and Mdm2 MdmX PPI 17.

High-throughput results (PubChem)
